# Test results taken from ChEMBL document CHEMBL1124605, “Synthesis and anthelmintic activity of a series of pyrazino[2,1-a][2]benzazepine derivatives” (1989).
# System: Taenia crassiceps
# Assay: 1 Minimum inhibitory concentration to prevent all movement of cysts and evaginated scoleces of in vitro Taenia crassiceps screen after 48 h
# Assay type: functional
# In short: (§1)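 Taenia crassiceps cysts taken from mice, pepsin-treated (0.05% in HCl, pH 2.0, 5 min, 37 °C) and washed three times in Hank's balanced salt solution. Compound added as a methylcellulose suspension (final 10 μg/mL) in CMRL 1066-based medium with fetal calf serum, glucose, taurocholate, yeast extract, HEPES and antibiotics, at 37 °C. Invaginated and evaginated cysts scored at 24 and 48 h. Actives titrated for MIC.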
row,MIC,SMILES
1,< 0.1 µg/mL,"O=C(C1CCCCC1)N1CC(=O)N2CCCc3ccccc3C2C1 (single isomer, unassigned; (-)) [EPSIPRANTEL]"

# System: Taenia crassiceps
# Assay: Minimum inhibitory concentration to prevent all movement of cysts and evaginated scoleces of in vitro Taenia crassiceps screen after 48 h
# Assay type: functional
# In short: as §1
row,MIC,SMILES
1,> 10 µg/mL,CN(C)c1ccc(C(=O)N2CC(=O)N3CCCc4ccccc4C3C2)cc1 (stereo unspecified)
2,> 10 µg/mL,O=C(c1ccc(O)cc1)N1CC(=O)N2CCCc3ccccc3C2C1 (stereo unspecified)
3,> 10 µg/mL,CCCCCC(=O)N1CC(=O)N2CCCc3ccccc3C2C1 (stereo unspecified)
4,> 10 µg/mL,O=C(C1CCCCC1)N1CC(=O)N2CCSc3ccccc3C2C1 (stereo unspecified)
5,> 10 µg/mL,CC(=O)N1CC(=O)N2CCCc3ccccc3C2C1 (stereo unspecified)
6,> 10 µg/mL,O=C(c1ccc(F)cc1)N1CC(=O)N2CCCc3ccccc3C2C1 (stereo unspecified)
7,≤ 10 µg/mL,O=C(c1cccc([N+](=O)[O-])c1)N1CC(=O)N2CCCc3ccccc3C2C1 (stereo unspecified)
8,> 10 µg/mL,O=C(c1cccnc1)N1CC(=O)N2CCCc3ccccc3C2C1 (stereo unspecified)
9,> 10 µg/mL,Cc1ccccc1C(=O)N1CC(=O)N2CCCc3ccccc3C2C1 (stereo unspecified)
10,≤ 10 µg/mL,Cc1ccc(C(=O)N2CC(=O)N3CCCc4ccccc4C3C2)cc1 (stereo unspecified)
11,> 10 µg/mL,COc1ccc(C(=O)N2CC(=O)N3CCCc4ccccc4C3C2)cc1 (stereo unspecified)
12,> 10 µg/mL,O=C(c1ccc([N+](=O)[O-])cc1)N1CC(=O)N2CCCc3ccccc3C2C1 (stereo unspecified)
13,> 10 µg/mL,O=C(C1CCC1)N1CC(=O)N2CCCc3ccccc3C2C1 (stereo unspecified)
14,> 10 µg/mL,Cc1cccc(C(=O)N2CC(=O)N3CCCc4ccccc4C3C2)c1 (stereo unspecified)
15,> 10 µg/mL,Cl.O=C(C1CCCCC1)N1CCN2CCCc3ccccc3C2C1 (stereo unspecified)
16,≤ 0.1 µg/mL,O=C(C1CCCCC1)N1CC(=O)N2CCc3ccccc3C2C1 (stereo unspecified) [PRAZIQUANTEL]
17,> 10 µg/mL,O=C(C1CCOCC1)N1CC(=O)N2CCCc3ccccc3C2C1 (stereo unspecified)
18,> 10 µg/mL,Nc1cccc(C(=O)N2CC(=O)N3CCCc4ccccc4C3C2)c1 (stereo unspecified)
19,> 10 µg/mL,O=C(c1ccc(Cl)cc1)N1CC(=O)N2CCCc3ccccc3C2C1 (stereo unspecified)
20,> 10 µg/mL,COc1cc2c(cc1OC)C1CN(C(=O)C3CCCCC3)CC(=O)N1CCC2 (stereo unspecified)
21,> 10 µg/mL,CC(C)C(=O)N1CC(=O)N2CCCc3ccccc3C2C1 (stereo unspecified)
22,> 10 µg/mL,O=C(c1cccc(Cl)c1)N1CC(=O)N2CCCc3ccccc3C2C1 (stereo unspecified)
23,≤ 0.1 µg/mL,O=C(C1CCCCC1)N1CC(=O)N2CCCc3ccccc3C2C1 (stereo unspecified) [EPSIPRANTEL]
24,> 10 µg/mL,O=C(C1CCCCC1)N1CC(=S)N2CCCc3ccccc3C2C1 (stereo unspecified)
25,> 10 µg/mL,O=C(C1CCCCCC1)N1CC(=O)N2CCCc3ccccc3C2C1 (stereo unspecified)
